The values below come from ChEMBL document CHEMBL2331235, “Solphenazines A-F, glycosylated phenazines from Streptomyces sp. strain DL-93” (J Nat Prod, 2013).

Series [1] concerns Streptomyces scabiei. As to the kind of experiment: Antimicrobial activity against Streptomyces scabies NRRL B 2795 at 25 ug/disk after 2 days by disk diffusion assay. In kind it is functional. In outline: (§1)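 S. scabies grown 5 days in liquid ISP2, diluted 1:10 in molten ISP2 agar. Paper discs carrying 25 μg compound (applied in 20 μL methanol) were set on a thin agar layer and overlaid with 10 mL of the seeded agar (double-layer method). Plates were incubated 2 days at 30 °C, and inhibition zone diameters were measured.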
(In agar diffusion tests the substance spreads into inoculated agar from a disc or well.)

The test system of another series is Bacillus spizizenii. As to the kind of experiment: Antimicrobial activity against Bacillus subtilis ATCC 6633 by microbroth dilution assay. In kind it is functional. In general terms: Broth dilution looks for growth in wells or tubes with falling amounts of substance.
The test system of a further series is HCT16. As to the kind of experiment: (§2) Cytotoxicity against human […] cells after 72 hrs by MTT assay. In kind it is functional, cell-based. In outline:
(§3)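 Vero cells in MEM and HCT-116 cells in RPMI, each with 10% FBS, 1% penicillin–streptomycin and 1% Glutamax. Cells were seeded at 3.0 × 10^4 per well and left to adhere overnight. Medium was replaced, and compounds in DMSO were added to a final 150–0.1 μM. Cells were incubated 72 h at 37 °C in 4.5% CO2 (humidified), then viability was read by MTT.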
(Formazan colour is commonly taken as a measure of viable cells.)

The next series has as its system Vero. As to the kind of experiment: (§4) Cytotoxicity against African green monkey Vero cells at 150 uM after 72 hrs by MTT assay. Particulars: chlorocebus sabaeus, vero, 72 h, 150 µM. It is filed as cell-based. In outline:
as §3

Another series relates to Escherichia coli. Put plainly: Antimicrobial activity against Escherichia coli ATCC 25922 by microbroth dilution assay. It is filed as functional.
For the next series, the system named is Acinetobacter baumannii. Put plainly: Antimicrobial activity against Acinetobacter baumannii ATCC 19606 by microbroth dilution assay. In kind it is functional. The note with it: ATCC 19606 = CIP 70.34 = JCM 6841.
The next series has as its system Cryptococcus neoformans. As to the kind of experiment: Antimicrobial activity against Cryptococcus neoformans ATCC 66031 by microbroth dilution assay. In kind it is functional.
Series [2] concerns Streptomyces scabiei. As to the kind of experiment: Antimicrobial activity against Streptomyces scabies LK 82 at 25 ug/disk after 2 days by disk diffusion assay. It is filed as functional. The method in brief:
as §1

For the next series, the system named is Candida albicans. Put plainly: Antimicrobial activity against Candida albicans ATCC 10231 by microbroth dilution assay. It is filed as functional.
The subject of the next series is Pseudomonas aeruginosa. Put plainly: Antimicrobial activity against Pseudomonas aeruginosa ATCC 27853 by microbroth dilution assay. It is filed as functional.
The subject of the next series is Enterococcus faecalis. As to the kind of experiment: Antimicrobial activity against vancomycin-resistant Enterococcus faecalis ATCC 51299 by microbroth dilution assay. In kind it is functional.
A further series concerns Staphylococcus aureus. As to the kind of experiment: Antimicrobial activity against methicillin-resistant Staphylococcus aureus ATCC 43300 by microbroth dilution assay. It is filed as functional.
The next series relates to Klebsiella pneumoniae. Put plainly: Antimicrobial activity against Klebsiella pneumoniae ATCC 13883 by microbroth dilution assay. In kind it is functional.
Series [3] is described as follows: as §2. In kind it is functional, cell-based. The method in brief: as §3
The nature of series [4]: as §4. Particulars: chlorocebus sabaeus, Vero cells; read-out: GI. In kind it is cell-based. In outline: as §3

Active and inactive are the calls of the source. The calls are words filed in the database; no cut-off is given here.

What is called MIC is the lowest concentration found to suppress growth. What is called EC50 is the midpoint of the concentration-response curve.

For the compound `O=C(O)c1cccc2nc3c(C(=O)O)cccc3nc12`, the outcome with Streptomyces scabiei [1], in the series on HCT16 and with Streptomyces scabiei [2] was inactive. Besides, the MIC against Bacillus spizizenii, against Escherichia coli, against Acinetobacter baumannii, with Cryptococcus neoformans, in the series on Candida albicans and with Pseudomonas aeruginosa was above 25 µg/mL each time. Moreover, the MIC in the series with Enterococcus faecalis, against Staphylococcus aureus and with Klebsiella pneumoniae was above 25 µg/mL in each case. The Activity result in the series with Vero is “Non-toxic”.
Take `C[C@@H]1O[C@@H](OC(=O)c2ccc(O)cc2)[C@H](O)[C@H](O)[C@H]1O`: the result in the series on Streptomyces scabiei [1] and in the series on Streptomyces scabiei [2] was inactive. The MIC with Bacillus spizizenii, against Escherichia coli, in the series with Acinetobacter baumannii, in the series with Cryptococcus neoformans, with Candida albicans and against Pseudomonas aeruginosa was above 25 µg/mL in each case. Also, the MIC in the series with Enterococcus faecalis, with Staphylococcus aureus and with Klebsiella pneumoniae was above 25 µg/mL throughout.
Take `CNc1ccc(C(=O)O[C@@H]2O[C@@H](C)[C@H](O)[C@@H](O)[C@H]2O)cc1`: the result in the series on Streptomyces scabiei [1] and in the series on Streptomyces scabiei [2] was inactive. The MIC in the series on Bacillus spizizenii, with Escherichia coli, with Acinetobacter baumannii, against Cryptococcus neoformans, against Candida albicans and against Pseudomonas aeruginosa was above 25 µg/mL in each case. Moreover, the MIC against Enterococcus faecalis, in the series on Staphylococcus aureus and in the series with Klebsiella pneumoniae was above 25 µg/mL each time.
As to `C[C@@H]1O[C@@H](Oc2cccc3nc4c(C(=O)O)cccc4nc23)[C@H](O)[C@H](O)[C@H]1O` [IZUMINOSIDE A], the outcome in the series with Streptomyces scabiei [1], in the series on HCT16 and in the series on Streptomyces scabiei [2] was inactive. Besides, the MIC with Bacillus spizizenii, against Escherichia coli, against Acinetobacter baumannii, in the series on Cryptococcus neoformans, in the series with Candida albicans and against Pseudomonas aeruginosa was above 25 µg/mL throughout. The MIC with Enterococcus faecalis, against Staphylococcus aureus and against Klebsiella pneumoniae was above 25 µg/mL throughout. For the same compound, the Activity result in the series with Vero is recorded as “Non-toxic”.
As to `C[C@@H]1O[C@@H](OC(=O)c2cccc3nc4c(C(=O)O)cccc4nc23)[C@H](O)[C@H](O)[C@H]1O` [IZUMINOSIDE C], the outcome in the series on Streptomyces scabiei [1], in the series with HCT16 and with Streptomyces scabiei [2] was inactive. Moreover, the MIC in the series with Bacillus spizizenii, in the series with Escherichia coli, in the series on Acinetobacter baumannii, in the series with Cryptococcus neoformans, against Candida albicans and in the series with Pseudomonas aeruginosa was above 25 µg/mL each time. Further, the MIC against Enterococcus faecalis, against Staphylococcus aureus and with Klebsiella pneumoniae was above 25 µg/mL in each case. In addition, in the series with Vero, the Activity result is reported as “Non-toxic”.
Turning to `CC(=O)O[C@@H]1[C@@H](O)[C@H](C)O[C@@H](OC(=O)c2cccc3nc4c(C(=O)O[C@@H]5O[C@@H](C)[C@H](O)[C@@H](O)[C@H]5O)cccc4nc23)[C@@H]1O` [SOPHENAZINE B], the outcome in the series with Streptomyces scabiei [1] and with Streptomyces scabiei [2] was inactive. For the same compound, the MIC with Bacillus spizizenii, against Escherichia coli, against Acinetobacter baumannii, against Cryptococcus neoformans, with Candida albicans and with Pseudomonas aeruginosa was above 25 µg/mL each time. Besides, the MIC against Enterococcus faecalis, with Staphylococcus aureus and in the series with Klebsiella pneumoniae was above 25 µg/mL throughout. This compound registered a concentration giving a half-maximal response (EC50) in series [3] of 52 µM. In addition, the inhibition at 72 h, 150 µM in series [4] was 30%.
As for `CC(=O)O[C@@H]1[C@@H](O)[C@H](C)O[C@@H](OC(=O)c2cccc3nc4c(C(=O)O[C@@H]5O[C@@H](C)[C@H](O)[C@@H](OC(C)=O)[C@H]5O)cccc4nc23)[C@@H]1O` [SOPHENAZINE C], the outcome with Streptomyces scabiei [1] and in the series on Streptomyces scabiei [2] was inactive. For the same compound, the MIC with Bacillus spizizenii, in the series on Escherichia coli, in the series with Acinetobacter baumannii, in the series on Cryptococcus neoformans, against Candida albicans and against Pseudomonas aeruginosa was above 25 µg/mL each time. The MIC with Enterococcus faecalis, with Staphylococcus aureus and against Klebsiella pneumoniae was above 25 µg/mL each time.
For `C[C@@H]1O[C@@H](OC(=O)c2cccc3nc4c(O[C@@H]5O[C@@H](C)[C@H](O)[C@@H](O)[C@H]5O)cccc4nc23)[C@H](O)[C@H](O)[C@H]1O` [SOPHENAZINE D], the outcome in the series on Streptomyces scabiei [1], in the series with HCT16 and in the series on Streptomyces scabiei [2] was inactive. Moreover, the MIC in the series on Bacillus spizizenii, against Escherichia coli, in the series on Acinetobacter baumannii, in the series with Cryptococcus neoformans, against Candida albicans and against Pseudomonas aeruginosa was above 25 µg/mL in each case. The MIC in the series with Enterococcus faecalis, in the series with Staphylococcus aureus and in the series on Klebsiella pneumoniae was above 25 µg/mL throughout. Besides, the Activity entry in the series on Vero is listed as “Non-toxic”.
As for `COC(=O)c1cccc2nc3c(O[C@@H]4O[C@@H](C)[C@H](O)[C@@H](O)[C@H]4O)cccc3nc12` [SOPHENAZINE E], the result in the series on Streptomyces scabiei [1], in the series on HCT16 and in the series with Streptomyces scabiei [2] was inactive. The MIC in the series with Bacillus spizizenii, in the series with Escherichia coli, in the series on Acinetobacter baumannii, against Cryptococcus neoformans, in the series on Candida albicans and with Pseudomonas aeruginosa was above 25 µg/mL in each case. Also, the MIC in the series with Enterococcus faecalis, in the series with Staphylococcus aureus and against Klebsiella pneumoniae was above 25 µg/mL in each case. Moreover, the Activity entry in the series on Vero was “Non-toxic”.
With `C[C@@H]1O[C@@H](Oc2cccc3nc4c(O[C@@H]5O[C@@H](C)[C@H](O)[C@@H](O)[C@H]5O)cccc4nc23)[C@H](O)[C@H](O)[C@H]1O` [SOPHENAZINE F], the outcome with Streptomyces scabiei [1] and in the series with Streptomyces scabiei [2] was inactive. Also, the MIC in the series on Bacillus spizizenii, against Escherichia coli, with Acinetobacter baumannii, against Cryptococcus neoformans, with Candida albicans and in the series with Pseudomonas aeruginosa was above 25 µg/mL in each case. The MIC in the series with Enterococcus faecalis, in the series with Staphylococcus aureus and in the series on Klebsiella pneumoniae was above 25 µg/mL in each case. The compound also had an EC50 in series [3] of 45 µM.
